According to ChEMBL document CHEMBL2380245, “Synthesis and evaluation of 2,3-dinorprostaglandins: Dinor-PGD1 and 13-epi-dinor-PGD1 are peroxisome proliferator-activated receptor α/γ dual agonists” (Bioorg Med Chem Lett, 2013):
Active and inactive are the calls of the source. No cut-off for these calls is given here.

Experiments:
Format in all cases: cell-based
[1] = biological target: T1, Peroxisome proliferator-activated receptor gamma (Homo sapiens) (UniProt P37231); test: Agonist activity at PPARgamma (unknown origin) transfected in HEK293 cells at 10 uM by luciferase reporter gene assay
T1 sequence (whole entry): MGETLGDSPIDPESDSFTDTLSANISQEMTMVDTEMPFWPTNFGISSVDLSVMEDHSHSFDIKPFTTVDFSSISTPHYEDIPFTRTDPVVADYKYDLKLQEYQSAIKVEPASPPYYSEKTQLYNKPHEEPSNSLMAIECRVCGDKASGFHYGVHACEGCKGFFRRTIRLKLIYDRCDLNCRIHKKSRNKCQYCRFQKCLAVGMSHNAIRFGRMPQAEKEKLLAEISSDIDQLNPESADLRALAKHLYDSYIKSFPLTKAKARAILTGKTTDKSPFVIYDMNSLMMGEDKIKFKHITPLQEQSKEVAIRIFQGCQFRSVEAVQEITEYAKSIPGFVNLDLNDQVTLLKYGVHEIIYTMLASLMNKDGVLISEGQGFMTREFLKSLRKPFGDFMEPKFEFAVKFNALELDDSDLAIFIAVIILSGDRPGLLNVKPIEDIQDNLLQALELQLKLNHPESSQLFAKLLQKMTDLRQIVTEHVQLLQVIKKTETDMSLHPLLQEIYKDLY
How it was run: (§1)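 Luciferase PPAR reporter assay in transfected HEK293 cells, run following a previously reported protocol. Each receptor was tested alongside a subtype-selective reference agonist as control: PPARα at 10 µM, PPARδ at 100 nM and PPARγ at 10 µM.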

[2] = biological target: T2, Peroxisome proliferator-activated receptor delta (Homo sapiens) (UniProt Q03181); test: Agonist activity at PPARdelta (unknown origin) transfected in HEK293 cells at 10 uM by luciferase reporter gene assay
T2 sequence (whole entry): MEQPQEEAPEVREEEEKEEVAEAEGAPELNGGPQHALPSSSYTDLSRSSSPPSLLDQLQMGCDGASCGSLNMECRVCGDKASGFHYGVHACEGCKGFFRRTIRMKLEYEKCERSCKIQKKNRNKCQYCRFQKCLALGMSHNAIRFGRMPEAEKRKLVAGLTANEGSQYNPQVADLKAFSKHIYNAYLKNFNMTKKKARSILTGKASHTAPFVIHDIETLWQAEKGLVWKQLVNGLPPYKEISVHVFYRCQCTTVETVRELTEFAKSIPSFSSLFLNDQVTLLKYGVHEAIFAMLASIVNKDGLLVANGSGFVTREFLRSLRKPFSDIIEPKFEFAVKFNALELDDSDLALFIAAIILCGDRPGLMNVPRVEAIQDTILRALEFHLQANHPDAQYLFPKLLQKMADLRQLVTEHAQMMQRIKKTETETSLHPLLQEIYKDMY

[3] = biological target: T3, Peroxisome proliferator-activated receptor alpha (Homo sapiens) (UniProt Q07869); test: Agonist activity at PPARalpha (unknown origin) transfected in HEK293 cells at 10 uM by luciferase reporter gene assay; how it was run: as §1
T3 sequence (whole entry): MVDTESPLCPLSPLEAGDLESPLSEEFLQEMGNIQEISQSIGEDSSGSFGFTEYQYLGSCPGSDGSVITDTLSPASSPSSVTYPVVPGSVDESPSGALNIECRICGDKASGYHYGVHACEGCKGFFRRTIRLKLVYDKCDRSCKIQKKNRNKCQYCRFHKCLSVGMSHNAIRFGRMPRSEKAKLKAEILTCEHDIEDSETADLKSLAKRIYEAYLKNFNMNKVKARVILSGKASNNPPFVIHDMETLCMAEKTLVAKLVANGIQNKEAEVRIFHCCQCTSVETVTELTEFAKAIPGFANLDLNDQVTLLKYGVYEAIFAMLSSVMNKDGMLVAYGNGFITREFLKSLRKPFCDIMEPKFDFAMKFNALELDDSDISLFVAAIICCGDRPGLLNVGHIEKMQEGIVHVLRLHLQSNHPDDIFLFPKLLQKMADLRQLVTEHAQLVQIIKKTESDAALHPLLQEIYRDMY

[4] = biological target: T3, Peroxisome proliferator-activated receptor alpha (Homo sapiens); test: Agonist activity at PPARalpha (unknown origin) transfected in HEK293 cells at 1 to 30 uM by luciferase reporter gene assay
[5] = biological target: T1, Peroxisome proliferator-activated receptor gamma (Homo sapiens); test: Agonist activity at PPARgamma (unknown origin) transfected in HEK293 cells at 1 to 30 uM by luciferase reporter gene assay

| Activity [1] | Activity [2] | Activity [3] | Activity [4] | Activity [5] | Compound |
| --- | --- | --- | --- | --- | --- |
| Active | Active | Active |  |  | CC1(COc2ccc(CC3SC(=O)NC3=O)cc2)CCCCC1 (stereo not given) |
| Active | Active | Active |  |  | CCCCC/C=C/C=C1/C(=O)C=C[C@@H]1CCCCC(=O)O |
| Active | Active | Active |  |  | CC(C)(Oc1ccc(C(=O)c2ccc(Cl)cc2)cc1)C(=O)O |
|  |  | Active | Active | Active | CCCCC[C@H](O)/C=C/[C@H]1C(=O)C[C@H](O)[C@@H]1CCCCC(=O)O |
| Active | Active | Active | Active | Active | CCCCC[C@H](O)/C=C/[C@H]1C(=O)C[C@H](O)[C@@H]1C/C=C\CCCC(=O)O |
|  |  | Active | Active | Active | CCCCC[C@@H](O)/C=C/[C@H]1C(=O)C[C@H](O)[C@@H]1CCCCC(=O)O |
